According to ChEMBL document CHEMBL1773042, “Antiproliferative triterpenes from the leaves and twigs of Juglans sinensis on HSC-T6 cells” (2011):

Legend:
[1] = Antiproliferative activity against rat HSC-T6 cells at 100 uM after 48 hrs by MTT assay; type: functional; conditions: HSC-T6, 48 h
Summary of the method: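 HSC-T6 (immortalized rat hepatic stellate line) kept in DMEM with 10% heat-inactivated FBS, penicillin/streptomycin, 37 °C, 5% CO2. Seeded at 5 × 10^4 cells/mL, grown 24 h, then exposed 48 h to vehicle or compound (10–100 μM, DMSO final 0.1%). MTT 2 mg/mL for 2 h, absorbance at 540 nm. Proliferation given as 100 × treated/vehicle absorbance. Mean of three independent experiments.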

[2] = Cell cycle arrest in rat HSC-T6 cells assessed as inhibition of DNA synthesis at sub-G1 phase at 25 uM after 24 hrs; type: functional, cell-based; design: scale not given: the % may be the effect or the level left
Summary of the method: (§1)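 Cells seeded at 5 × 10^5 cells/mL for 24 h, then treated at 25 μM for 24 or 48 h; controls received vehicle. Cells were harvested, washed twice in PBS pH 7.4 and fixed overnight in ice-cold 70% ethanol at 4 °C. Stained with PI/RNase buffer for 30 min at room temperature, then flow cytometry for phase distribution. Mean ± SD, three independent experiments in triplicate wells.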

[3] = Cell cycle arrest in rat HSC-T6 cells assessed as inhibition of DNA synthesis at G0/G1 phase at 25 uM after 24 hrs; type: functional, cell-based; design: scale not given: the % may be the effect or the level left; summary of the method: as §1
[4] = Cell cycle arrest in rat HSC-T6 cells assessed as inhibition of DNA synthesis at S phase at 25 uM after 24 hrs; type: functional, cell-based; design: scale not given: the % may be the effect or the level left; summary of the method: as §1
[5] = Cell cycle arrest in rat HSC-T6 cells assessed as inhibition of DNA synthesis at G2/M phase at 25 uM after 24 hrs; type: functional, cell-based; design: scale not given: the % may be the effect or the level left; summary of the method: as §1
[6] = Cell cycle arrest in rat HSC-T6 cells assessed as inhibition of DNA synthesis at sub-G1 phase at 25 uM after 48 hrs; type: functional, cell-based; design: scale not given: the % may be the effect or the level left; summary of the method: as §1
[7] = Cell cycle arrest in rat HSC-T6 cells assessed as inhibition of DNA synthesis at G0/G1 phase at 25 uM after 48 hrs; type: functional, cell-based; design: scale not given: the % may be the effect or the level left; summary of the method: as §1
[8] = Cell cycle arrest in rat HSC-T6 cells assessed as inhibition of DNA synthesis at S phase at 25 uM after 48 hrs; type: functional, cell-based; design: scale not given: the % may be the effect or the level left; summary of the method: as §1
[9] = Cell cycle arrest in rat HSC-T6 cells assessed as inhibition of DNA synthesis at G2/M phase at 25 uM after 48 hrs; type: functional, cell-based; design: scale not given: the % may be the effect or the level left; summary of the method: as §1
[10] = Induction of apoptosis in rat HSC-T6 cells assessed as early apoptotic cells at 10 uM after 24 hrs using Annexin V-FITC staining by flow cytometry; type: functional
Summary of the method: (§2)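 After 24 h seeding at 5 × 10^5 cells/mL, HSC-T6 cells were treated at 10 or 25 μM for 24 or 48 h, then collected and washed twice with PBS. Annexin-V/PI double staining with flow cytometry separated Annexin-V+/PI− (early apoptotic), Annexin-V+/PI+ (late apoptotic) and Annexin-V−/PI+ (dead) cells, expressed as percentages. Data representative of three independent experiments.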

[11] = Induction of apoptosis in rat HSC-T6 cells assessed as late apoptotic cells at 10 uM after 24 hrs using Annexin V-FITC staining by flow cytometry; type: functional; summary of the method: as §2
[12] = Induction of apoptosis in rat HSC-T6 cells assessed as dead cells at 10 uM after 24 hrs using Annexin V-FITC staining by flow cytometry; type: functional
Summary of the method: (§3)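 HSC-T6 cells seeded at 5 × 10^5 cells/mL in 12-well plates for 24 h, then exposed to compound at 10 or 25 μM for 24 or 48 h. Harvested, washed twice in PBS pH 7.4, stained with Annexin-V/PI and analysed by flow cytometry. Dead cells scored as Annexin-V−/PI+, given as percentage. Representative of three independent experiments.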

[13] = Induction of apoptosis in rat HSC-T6 cells assessed as early apoptotic cells at 25 uM after 24 hrs using Annexin V-FITC staining by flow cytometry; type: functional; summary of the method: as §2
[14] = Induction of apoptosis in rat HSC-T6 cells assessed as late apoptotic cells at 25 uM after 24 hrs using Annexin V-FITC staining by flow cytometry; type: functional; summary of the method: as §2
[15] = Induction of apoptosis in rat HSC-T6 cells assessed as dead cells at 25 uM after 24 hrs using Annexin V-FITC staining by flow cytometry; type: functional; summary of the method: as §3
[16] = Induction of apoptosis in rat HSC-T6 cells assessed as viable cells at 25 uM after 24 hrs using Annexin V-FITC staining by flow cytometry; type: functional; conditions: HSC-T6, 24 h, read-out: Activity; summary of the method: as §2
[17] = Induction of apoptosis in rat HSC-T6 cells assessed as early apoptotic cells at 25 uM after 48 hrs using Annexin V-FITC staining by flow cytometry; type: functional; summary of the method: as §2
[18] = Induction of apoptosis in rat HSC-T6 cells assessed as late apoptotic cells at 25 uM after 48 hrs using Annexin V-FITC staining by flow cytometry; type: functional; summary of the method: as §2
[19] = Induction of apoptosis in rat HSC-T6 cells assessed as dead cells at 25 uM after 48 hrs using Annexin V-FITC staining by flow cytometry; type: functional; summary of the method: as §3
[20] = Induction of apoptosis in rat HSC-T6 cells assessed as viable cells at 25 uM after 48 hrs using Annexin V-FITC staining by flow cytometry; type: functional; conditions: HSC-T6, 48 h, read-out: Activity; summary of the method: as §2
[21] = Induction of apoptosis in rat HSC-T6 cells assessed as early apoptotic cells at 10 uM after 48 hrs using Annexin V-FITC staining by flow cytometry; type: functional; summary of the method: as §2
[22] = Induction of apoptosis in rat HSC-T6 cells assessed as late apoptotic cells at 10 uM after 48 hrs using Annexin V-FITC staining by flow cytometry; type: functional; summary of the method: as §2
[23] = Induction of apoptosis in rat HSC-T6 cells assessed as dead cells at 10 uM after 48 hrs using Annexin V-FITC staining by flow cytometry; type: functional; summary of the method: as §3
[24] = Induction of apoptosis in rat HSC-T6 cells assessed as viable cells at 10 uM after 48 hrs using Annexin V-FITC staining by flow cytometry; type: functional; conditions: HSC-T6, 48 h, read-out: Activity; summary of the method: as §2
[25] = system: HSC-T6; assay: Induction of apoptosis in rat HSC-T6 cells assessed as change in cell morphology at 10 to 50 uM by phase contrast microscopy; type: functional, cell-based; conditions: TDE = time-dependent effect
[26] = system: HSC-T6; assay: Induction of apoptosis in rat HSC-T6 cells assessed as change in cell morphology after 24 hrs by phase contrast microscopy; type: functional, cell-based
[27] = system: HSC-T6; assay: Induction of apoptosis in rat HSC-T6 cells assessed as change in cell morphology after 48 hrs by phase contrast microscopy; type: functional, cell-based
[28] = Induction of apoptosis in rat HSC-T6 cells assessed as viable cells at 10 uM after 24 hrs using Annexin V-FITC staining by flow cytometry; type: functional; conditions: HSC-T6, 24 h, read-out: Activity; summary of the method: as §2
[29] = Antiproliferative activity against rat HSC-T6 cells at 10 uM after 48 hrs by MTT assay; type: functional; conditions: HSC-T6, 48 h
[30] = Antiproliferative activity against rat HSC-T6 cells at 50 uM after 48 hrs by MTT assay; type: functional; conditions: HSC-T6, 48 h

| Compound | inhibition at 100 µM [1] [%] | Activity [2] [%] | Activity [3] [%] | Activity [4] [%] | Activity [5] [%] | Activity [6] [%] | Activity [7] [%] | Activity [8] [%] | Activity [9] [%] | Activity [25] | Activity [26] | Activity [27] | also measured |
| --- | --- | --- | --- | --- | --- | --- | --- | --- | --- | --- | --- | --- | --- |
| C[C@H]1[C@H](C)CC[C@]2(C(=O)O)CC[C@]3(C)C(=CC[C@@H]4[C@@]5(C)C[C@@H](O)[C@H](O)C(C)(C)[C@@H]5CC[C@]43C)[C@H]12 [COROSOLIC ACID] | 15.6 | 12.4 | 44.6 | 10.6 | 20.6 | 57.7 | 14.7 | 4.3 | 6 | tde | Dose-dependent effect | Dose-dependent effect | Activity [10]: 6.23%; Activity [11]: 7.12%; Activity [12]: 3.16%; Activity [13]: 10.45%; Activity [14]: 15.24%; Activity [15]: 8.77%; viability at 25 µM [16]: 65.5%; Activity [17]: 4.41%; Activity [18]: 9.23%; Activity [19]: 31.85%; viability at 25 µM [20]: 54.5%; Activity [21]: 10.14%; Activity [22]: 17.8%; Activity [23]: 5.44%; viability at 10 µM [24]: 66.6%; viability at 10 µM [28]: 83.5% |
| CC1(C)C=C2[C@H]3CC[C@@H]4[C@@]5(C)C(=O)C[C@H](O)C(C)(C)[C@@H]5CC[C@@]4(C)[C@]3(C)CC[C@@]2(C)CC1 | 14.2 | 1.9 | 53.2 | 14 | 17.8 | 5 | 43.6 | 10.6 | 18.8 | tde | Dose-dependent effect | Dose-dependent effect |  |
| C[C@H]1[C@H](C)CC[C@]2(C(=O)O)CC[C@]3(C)C(=CC[C@@H]4[C@@]5(C)CC[C@H](O)[C@@](C)(CO)[C@@H]5CC[C@]43C)[C@H]12 | 50 |  |  |  |  |  |  |  |  |  |  |  |  |
| C[C@H]1[C@H](C)CC[C@]2(C(=O)O)CC[C@]3(C)C(=CC[C@@H]4[C@@]5(C)C[C@@H](O)[C@@H](O)[C@@](C)(CO)[C@@H]5CC[C@]43C)[C@H]12 | 20.6 |  |  |  |  |  |  |  |  |  |  |  |  |
| C[C@H]1[C@H](C)CC[C@]2(C(=O)O)CC[C@]3(C)C(=CC[C@@H]4[C@@]5(C)CCC(=O)[C@@](C)(CO)[C@@H]5CC[C@]43C)[C@H]12 | 77.9 |  |  |  |  |  |  |  |  |  |  |  |  |
| C[C@H]1[C@H](C)CC[C@]2(C(=O)O)CC[C@]3(C)C(=CC[C@@H]4[C@@]5(C)CC[C@H](O)C(C)(C)[C@@H]5CC[C@]43C)[C@H]12 [URSOLIC ACID] | 14.8 | 2.9 | 56.4 | 11.9 | 18.9 | 17 | 39.7 | 9.6 | 16.7 | tde | Dose-dependent effect | Dose-dependent effect |  |
| O=C(O[C@@H]1Cc2c(O)cc(O)cc2O[C@@H]1c1cc(O)c(O)c(O)c1)c1cc(O)c(O)c(O)c1 [EPIGALOCATECHIN GALLATE] | 33.4 | 1.9 | 51.9 | 12.1 | 20.1 | 4.5 | 42.3 | 8.3 | 19.6 |  |  |  | inhibition at 10 µM [29]: 83.8%; inhibition at 50 µM [30]: 41.7% |
| C=C(C)[C@@H]1CC[C@]2(C)CC[C@]3(C)[C@H](CC[C@@H]4[C@@]5(C)C[C@@H](O)[C@H](O)C(C)(C)[C@@H]5CC[C@]43C)[C@@H]12 | 11 | 1.9 | 55.9 | 13.7 | 19.3 | 5.4 | 47.2 | 11 | 18 | tde | Dose-dependent effect | Dose-dependent effect |  |
